Assay outcomes deposited in PubChem BioAssay by several laboratories.
GRK2 aptamer HTS: compounds blocking aptamer binding on GRK2 – biochemical, human GRK2, bead flow cytometry, HTS, primary screen; FAM-aptamer displacement from GRK2; inhibition of aptamer binding, % at 10 µM; Beta-adrenergic receptor kinase 1 (Homo sapiens), P25098; 330,000 compounds, 0.59% hits; AID 488847, 2010;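 active = inhibition of aptamer binding above 40%, roughly 3 SD of noise, on plates passing a quality check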;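 note: median bead fluorescence of bound FAM aptamer so fluorescent compounds give negative values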
SUMO1 PPI mod: modulators of SUMO1 protein-protein interactions, primary screen, biochemical, uHTS. Small ubiquitin-related modifier 1 (Homo sapiens), P63165. SUMO1 binding to a labelled peptide, TR-FRET, 1 h. 360,000 compounds, 0.33% hits. inhibition, % at 20 µM. AID 602429, 2012; in the data active = inhibition above about 37%
Target sequence (P63165 whole entry, looked up): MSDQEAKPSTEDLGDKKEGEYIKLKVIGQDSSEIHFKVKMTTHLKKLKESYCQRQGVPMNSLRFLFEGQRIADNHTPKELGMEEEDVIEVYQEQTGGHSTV
LMPTP block: LMPTP phosphatase inhibitors, primary screen, biochemical, fluorescence intensity, uHTS | recombinant LMPTP-A, OMFP fluorogenic substrate | inhibition, % at 20 µM | 360,000 compounds, 0.22% hits;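 active = compounds that cut the enzyme signal by at least half of the control window in the single-dose screen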;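 note: plate controls were DMSO wells with enzyme plus substrate for no effect and substrate without enzyme for full effect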
Target sequence (P24666 whole entry, looked up): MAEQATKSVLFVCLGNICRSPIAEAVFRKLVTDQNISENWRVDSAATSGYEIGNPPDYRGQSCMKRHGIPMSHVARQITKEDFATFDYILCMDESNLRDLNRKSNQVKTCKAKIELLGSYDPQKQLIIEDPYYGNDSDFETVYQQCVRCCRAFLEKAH
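Buffer or medium: Bis-Tris pH 6.0, DTT, detergent; Assay system: LMPTP-A enzyme; Quantity: 0.625 nM enzyme; Detection: endpoint fluorescence intensity; Times: 50 min dark incubation at room temperature; Controls: substrate-only low control, DMSO enzyme-plus-substrate high control; Doses: single 20 µM dose; Read-out: percent inhibition versus substrate-only and uninhibited controls; Reagent: 400 µM OMFP.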
DNMT1 block: human DNMT1 methyltransferase inhibitors, primary screen, biochemical, molecular beacon, fluorescence, HinP1I cleavage, uHTS. DNA (cytosine-5)-methyltransferase 1 (Homo sapiens), P26358. inhibition (reported as % activation of signal), % at 10 µM. 360,000 compounds, 0.83% hits; in the data active = inhibition above about 50%
STEP block: STEP phosphatase inhibitors, primary screen, biochemical, fluorescence intensity, uHTS. inhibition, % at 20 µM. recombinant STEP, OMFP fluorogenic substrate. Tyrosine-protein phosphatase non-receptor type 5 (Homo sapiens), P54829. 360,000 compounds, 0.25% hits;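 active = inhibition at 20 µM, scaled per plate between control wells, above about 37%, limit read from the data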;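 note: 0% = DMSO with enzyme and substrate and 100% = substrate only without enzyme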
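Also added – OMFP at 25 µM · Test system – STEP tyrosine phosphatase · Technique – FITC-channel fluorescence of OMFP product · Schedule – 20 min at room temperature, dark · Evaluation – control-normalized % inhibition with plate pattern correction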
Scp1 inh: Scp-1 phosphatase inhibitors, primary screen, biochemical, colorimetric, uHTS; Carboxy-terminal domain RNA polymerase II polypeptide A small phosphatase 1 (Homo …; Recombinant Scp1, phosphopeptide, malachite green phosphate absorbance; inhibition, % at 20 µM; 340,000 compounds, 0.88% hits;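 active = inhibition above about 50% at 20 µM, limit read from the data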;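 note: plate controls were DMSO wells with enzyme for no effect and wells lacking enzyme for full effect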
Target sequence (Q9GZU7 76-261 limits assumed): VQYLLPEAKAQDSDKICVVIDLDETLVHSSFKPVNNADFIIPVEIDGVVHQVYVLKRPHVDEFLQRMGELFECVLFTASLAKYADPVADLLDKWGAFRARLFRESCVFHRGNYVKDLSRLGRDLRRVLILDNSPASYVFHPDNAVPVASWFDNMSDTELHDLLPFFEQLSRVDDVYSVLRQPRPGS
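Assay system: SCP-1 catalytic fragment, aa 76-261 | Buffer or medium: Tris acetate buffer pH 5.5 with MgCl2 and Tween-20 | Compound: One concentration, 20 µM, with 1.0% DMSO | Also added: Phospho 17-mer peptide substrate | Signal: Absorbance at 630 nm | Incubation: 45 min enzyme reaction at room temperature | Measure: % inhibition of SCP-1 phosphate liberation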
Active calls of the source: *; . = no result shown. The list is not random: actives were taken first. Their share in the collection is about 2.1%.

SMILES	GRK2 aptamer HTS	SUMO1 PPI mod	LMPTP block	DNMT1 block	STEP block	Scp1 inh
CN(C(=O)c1ccccc1C(=O)OCC(=O)c1ccc(F)cc1)c1ccccc1	0	-2	0	4	3	-2
O=C(CSc1nnc(SCc2cccc3ccccc23)s1)N/N=C/c1c[nH]c2ccccc12	1	2	4	-21	-2	-5
O=C(CSc1nnc(SCc2ccc(Cl)cc2)s1)N/N=C/c1c[nH]c2ccccc12	0	42*	11	70*	3	16
CCC(COC)Oc1cc(NCc2ccccc2)c2ncn(C(C)C)c2c1 (stereo not given)	3	-1	3	54*	-1	-5
CCN1CCC2(CC1)Oc1c(OC)cccc1C1CC(c3cccnc3)=NN12 (stereo not given)	2	2	-2	2	0	-6
Fc1ccccc1COc1ccc(-c2nnn(Cc3ccccc3F)n2)cc1	1	3	3	-7	-1	-18
CC(C)(C)c1cc(C(=O)N/N=C/c2ccccc2O)n(-c2ccccc2)n1	99*	2	3	-6	0	-8
Nc1ccc2nc(CCCCCCc3nc4ccc(N)cc4[nH]3)[nH]c2c1	0	0	68*	-15	3	14
Oc1ccc(N=C/C=C/c2ccc(Br)cc2)cc1-c1nc2ccccc2s1	41*	.	.	.	.	.
Fc1ccccc1-c1nc(NC2CCCC2)c2ccccc2n1	1	0	70*	1	-2	-2
CCCc1cc(=O)oc2cc(C)cc(OCC(=O)NCCCN3CCOCC3)c12	0	6	0	0	1	-7
CCn1cc(C(=O)O)c(=O)c2cc(F)c(N3CCN(C(=S)NC(=O)c4ccccc4)CC3)cc21	0	8	66*	-3	0	-16
CC(=O)OCC1=C(C(=O)O)N2C(=O)C(NC(=O)COc3ccc(F)cc3)C2SC1 (stereo not given)	.	23	0	25	4	54*
CNC(=S)N/N=C/c1ccc(-c2ccc(C(=O)O)cc2)o1	18	2	2	13	4	52*
O=C(O)C1CCCCC1C(=O)Nc1cc(Cl)ccc1Cl (stereo not given)	6	.	.	.	.	-9
COc1cc(OC)c(NC(=O)N2CCOCC2)cc1Cl	2	1	-2	-2	1	-5
O=C1c2ccccc2C(=O)C12OC2c1cccc2ccccc12 (stereo not given)	2	39*	15	58*	34	-1
CCn1cc(C(=O)O)c(=O)c2cc(F)c(N3CCN(C(=S)NC(=O)c4ccccc4Cl)CC3)cc21	0	27	63*	0	6	-11
COc1ccccc1Cc1c(-c2ccco2)nc2c(C)cc(Br)cn12	.	6	1	62*	2	.
O=C(COC(=O)/C=C/c1ccccc1)NC1CCCCCC1	.	-13	0	0	2	0
COc1ccc(NC(=O)CSc2nnc(C)c3ccccc23)cc1	0	-1	-1	-1	-1	0
O=C(Nc1cccc(-c2cn3ccccc3n2)c1)c1cc2ccccc2oc1=O	22	-6	75*	43	81*	3
COc1cccc(N=C2NC(=O)/C(=C/c3cc([N+](=O)[O-])ccc3O)S2)c1	6	-5	88*	3	50*	44
N#CC(C#N)=C(N)/C(C#N)=C/c1cc(O)c(O)c(O)c1	2	-20	51*	-2	2	-1
C/C(Cc1ccccc1)=N\NC(=O)CNC(=O)c1ccccc1	1	-1	-2	6	-1	-6
SMILES	GRK2 aptamer HTS	SUMO1 PPI mod	LMPTP block	DNMT1 block	STEP block	Scp1 inh
O=C(N/N=C/c1cc(Br)cc(Cl)c1O)c1ccc2c(c1)OCO2	0	30	74*	2	99*	91*
C=CCSC1=N/C(=C\c2sccc2C)C(=O)S1	2	-3	2	2	-2	-9
CCOC(=O)C1=C(c2ccccc2)c2ccccc2N(S(=O)(=O)C(F)(F)F)C1C(=O)OCC (stereo not given)	17	-10	1	2	1	-7
C=CCn1c(N)c(C(=O)NCC2CCCO2)c2nc3ccccc3nc21 (stereo not given)	2	44*	4	9	0	-13
Cc1c(/C=N/Nc2ccc([N+](=O)[O-])cn2)c2ccccc2n1Cc1ccccc1	0	-15	8	51*	4	-11
O=C(O)c1ccc(N=Nc2c(O)ccc3ncccc23)cc1	0	-13	15	3	16	73*
Cc1ccc(N2CC(C(=O)NCCS(=O)(=O)N3CCN(c4ccccc4)CC3)CC2=O)cc1C (stereo not given)	0	11	-3	13	0	-7
CS(=O)(=O)N(CC(=O)Nc1ccccc1-c1ccccc1)c1ccccc1	1	-1	1	-5	2	-1
O=C(Nc1ccc(-c2nc3ccc(NC(=O)c4cccs4)cc3[nH]2)cc1)c1cccs1	0	82*	7	14	42*	11
O=C(CSc1n[nH]c(=O)[nH]c1=O)Nc1ccc2c(c1)C(=O)c1ccccc1C2=O	10	96*	69*	45	88*	82*
O=C1c2ccc3c4c(ccc(c24)C(=O)N1c1ccc(O)cc1)C(=O)N(c1ccc(O)cc1)C3=O	0	88*	5	13	0	3
CN(C)CCNC(=O)c1cccc(-c2cnc3c(NC=O)cc(-c4cccs4)cn23)c1	.	51*	-2	-5	4	.
CCN1CCc2c(sc(N)c2C#N)C1	63*	-4	2	-10	3	-9
Cc1cccc2c1NC(=O)C2=O	.	-10	1	50*	3	48
COc1cc(NC(C)CCCNC(C)C)c2ncccc2c1OC (stereo not given)	.	-6	-1	-5	-2	-3
CCOc1ccc(/C=C/C(=O)c2ccccc2)cc1	2	-11	1	2	1	-14
CCCCOC(=O)c1ccc(NC(=S)N2CCN(c3ncc4c(=O)c(C(=O)O)cn(CC)c4n3)CC2)cc1	0	6	40	-7	8	-5
Cc1ccc(S(=O)(=O)CCC(=O)OCC(=O)NCc2ccc(F)cc2)cc1	.	4	-1	3	-1	.
COc1ccc(-c2c(C#Cc3ccsc3)c3ccccc3n2C)cc1	3	2	51*	32	0	46
CN(Cc1ccc(Cl)cc1)C(C(=O)NC1CCCCC1)c1ccnc2ccccc12 (stereo not given)	.	-2	4	-7	3	.
